30 compounds from ChEMBL document CHEMBL1240433, “Design, synthesis, and antitubercular evaluation of novel series of 3-benzofuran-5-aryl-1-pyrazolyl-pyridylmethanone and 3-benzofuran-5-aryl-1-pyrazolylcarbonyl-4-oxo-naphthyridin analogs” (Eur J Med Chem, 2010) can be followed below.

In brackets after ≈: the same amount, converted by molar mass.

This experiment has as its system Mycobacterium tuberculosis. The experiment in a line: Antitubercular activity against multidrug-resistant Mycobacterium tuberculosis H37Rv after 6 weeks. The format is functional. An outline of the steps:
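Lowenstein-Jensen slope assay. DMSO stocks of 250 and 10 µg/mL were each mixed 0.8 mL into 7.2 mL L.J. medium, then inspissated at 75-80 °C for 3 days. A loopful of culture was dispersed with glass beads in sterile water by vortexing for 2 min and streaked onto the slopes. DMSO-only and drug-free media served as controls. Bacterial counts were read after 6 weeks at 37 °C.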

As for `CCn1cc(C(=O)N2N=C(c3cc4ccccc4o3)CC2c2ccc(OC)cc2O)c(=O)c2ccc(C)nc21` (stereo not given), the minimal inhibitory concentration (MIC) (as a rule, the lowest concentration that inhibits growth of the organism) worked out at 5.4 µg/mL (≈ 10.3 µM).
In turn, `CCn1cc(C(=O)N2N=C(c3cc4ccccc4o3)CC2c2ccc(Cl)cc2)c(=O)c2ccc(C)nc21` (stereo not given) came in with an MIC of 6.3 µg/mL (≈ 12.3 µM).
The compound `CCn1cc(C(=O)N2N=C(c3cc4ccccc4o3)CC2c2ccccc2)c(=O)c2ccc(C)nc21` (stereo not given) registered an MIC of 10.8 µg/mL (≈ 22.7 µM).
As to `CCn1cc(C(=O)N2N=C(c3cc4ccccc4o3)CC2c2ccccc2OC)c(=O)c2ccc(C)nc21` (stereo not given), the MIC was 8.5 µg/mL (≈ 16.8 µM).
As for `CCn1cc(C(=O)N2N=C(c3cc4ccccc4o3)CC2c2ccccc2[N+](=O)[O-])c(=O)c2ccc(C)nc21` (stereo not given), the figure is 3.6 µg/mL (≈ 6.9 µM); as for `CCn1cc(C(=O)N2N=C(c3cc4ccccc4o3)CC2c2ccc(O)cc2)c(=O)c2ccc(C)nc21` (stereo not given), 3.8 µg/mL (≈ 7.72 µM).
The value for `O=C(c1ccncc1)N1N=C(c2cc3ccccc3o2)CC1c1ccc(O)cc1` (stereo not given) was 6.2 µg/mL (≈ 16.2 µM); that for `O=C(c1ccncc1)N1N=C(c2cc3ccccc3o2)CC1c1ccccc1[N+](=O)[O-]` (stereo not given) was 7.5 µg/mL (≈ 18.2 µM).
In turn, `CCn1cc(C(=O)N2N=C(c3cc4ccccc4o3)CC2c2ccccc2C(=O)O)c(=O)c2ccc(C)nc21` (stereo not given) gave an MIC of 7.8 µg/mL (≈ 15 µM).
As to `O=C(c1ccncc1)N1N=C(c2cc3ccccc3o2)CC1c1ccccc1` (stereo not given), the MIC was found to be 9.5 µg/mL (≈ 25.9 µM).
As for `COc1ccccc1C1CC(c2cc3ccccc3o2)=NN1C(=O)c1ccncc1` (stereo not given), the figure is 5.7 µg/mL (≈ 14.3 µM).
The value for `O=C(c1ccncc1)N1N=C(c2cc3ccccc3o2)CC1c1cccc([N+](=O)[O-])c1` (stereo not given) was 6.9 µg/mL (≈ 16.7 µM); that for `COc1ccc(C2CC(c3cc4ccccc4o3)=NN2C(=O)c2ccncc2)c(O)c1` (stereo not given) was 4.5 µg/mL (≈ 10.9 µM); that for `O=C(c1ccncc1)N1N=C(c2cc3ccccc3o2)CC1/C=C/c1ccccc1` (stereo not given) was 7.5 µg/mL (≈ 19.1 µM).
The value for `CCn1cc(C(=O)N2N=C(c3cc4ccccc4o3)CC2c2ccc(OC)cc2)c(=O)c2ccc(C)nc21` (stereo not given) was 8.5 µg/mL (≈ 16.8 µM); that for `CCn1cc(C(=O)N2N=C(c3cc4ccccc4o3)CC2c2ccccc2O)c(=O)c2ccc(C)nc21` (stereo not given) was 6.4 µg/mL (≈ 13 µM).
Compound `O=C(O)c1ccccc1C1CC(c2cc3ccccc3o2)=NN1C(=O)c1ccncc1` (stereo not given) displayed an MIC of 3.2 µg/mL (≈ 7.78 µM).
In turn, `O=C(c1ccncc1)N1N=C(c2cc3ccccc3o2)CC1c1ccccc1Cl` (stereo not given) displayed an MIC of 9.5 µg/mL (≈ 23.6 µM).
As to `COc1ccc(C2CC(c3cc4ccccc4o3)=NN2C(=O)c2ccncc2)cc1` (stereo not given), the lowest concentration to inhibit growth (MIC) was 5.5 µg/mL (≈ 13.8 µM).
`CCn1cc(C(=O)N2N=C(c3cc4ccccc4o3)CC2c2ccco2)c(=O)c2ccc(C)nc21` (stereo not given) had an MIC of 8.5 µg/mL (≈ 18.2 µM).
As for `O=C(c1ccncc1)N1N=C(c2cc3ccccc3o2)CC1c1ccco1` (stereo not given), the figure is 10.4 µg/mL (≈ 29.1 µM); as for `CCn1cc(C(=O)N2N=C(c3cc4ccccc4o3)CC2c2ccc(N(C)C)cc2)c(=O)c2ccc(C)nc21` (stereo not given), 10.6 µg/mL (≈ 20.4 µM).
As for `CCn1cc(C(=O)N2N=C(c3cc4ccccc4o3)CC2c2ccccc2Cl)c(=O)c2ccc(C)nc21` (stereo not given), it took 8.4 µg/mL (≈ 16.4 µM) to inhibit growth (MIC).
In the case of `O=C(c1ccncc1)N1N=C(c2cc3ccccc3o2)CC1c1ccc(Cl)cc1` (stereo not given), the MIC was 10.6 µg/mL (≈ 26.4 µM).
As for `CO[C@H]1/C=C/O[C@@]2(C)Oc3c(C)c(O)c4c(O)c(c(/C=N/N5CCN(C)CC5)c(O)c4c3C2=O)NC(=O)/C(C)=C\C=C\[C@H](C)[C@H](O)[C@@H](C)[C@@H](O)[C@@H](C)[C@H](OC(C)=O)[C@@H]1C` [RIFAMPIN], the figure is 4.2 µg/mL (≈ 5.1 µM); as for `NNC(=O)c1ccncc1` [ISONIAZID], 8.5 µg/mL (≈ 62 µM); as for `CN(C)c1ccc(C2CC(c3cc4ccccc4o3)=NN2C(=O)c2ccncc2)cc1` (stereo not given), 11.5 µg/mL (≈ 28 µM).
The value for `O=C(c1ccncc1)N1N=C(c2cc3ccccc3o2)CC1c1ccccc1O` (stereo not given) was 6.2 µg/mL (≈ 16.2 µM); that for `CCn1cc(C(=O)N2N=C(c3cc4ccccc4o3)CC2/C=C/c2ccccc2)c(=O)c2ccc(C)nc21` (stereo not given) was 7.4 µg/mL (≈ 14.7 µM); that for `CCn1cc(C(=O)N2N=C(c3cc4ccccc4o3)CC2c2cccc([N+](=O)[O-])c2)c(=O)c2ccc(C)nc21` (stereo not given) was 3.7 µg/mL (≈ 7.09 µM).
